One series relates to MOLM-13. As to the kind of experiment: Growth inhibition of human MOLM13 cells after 7 days by WST-8 assay. Format: functional, cell-based. The note with it: MOLM-13, 168 h. The essentials: (§1)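 Cells cultured in IMDM or RPMI 1640 with 10% FBS at 37 °C, 5% CO2. Growth read by WST-8 at 450 nm after at least 1 h with reagent. Signals normalized to untreated cells and IC50 fitted by nonlinear regression; mean and SD from three independent experiments.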
In general terms: Formazan colour is commonly taken as a measure of viable cells.

A further series relates to HL-60. Kind of series: Growth inhibition of human HL60 cells after 7 days by WST-8 assay. In kind it is functional, cell-based. The following applies: HL-60, 168 h. The gist of the method: as §1
Series [1] concerns the target T1, Menin (Homo sapiens) (UniProt O00255).
T1 sequence (whole entry): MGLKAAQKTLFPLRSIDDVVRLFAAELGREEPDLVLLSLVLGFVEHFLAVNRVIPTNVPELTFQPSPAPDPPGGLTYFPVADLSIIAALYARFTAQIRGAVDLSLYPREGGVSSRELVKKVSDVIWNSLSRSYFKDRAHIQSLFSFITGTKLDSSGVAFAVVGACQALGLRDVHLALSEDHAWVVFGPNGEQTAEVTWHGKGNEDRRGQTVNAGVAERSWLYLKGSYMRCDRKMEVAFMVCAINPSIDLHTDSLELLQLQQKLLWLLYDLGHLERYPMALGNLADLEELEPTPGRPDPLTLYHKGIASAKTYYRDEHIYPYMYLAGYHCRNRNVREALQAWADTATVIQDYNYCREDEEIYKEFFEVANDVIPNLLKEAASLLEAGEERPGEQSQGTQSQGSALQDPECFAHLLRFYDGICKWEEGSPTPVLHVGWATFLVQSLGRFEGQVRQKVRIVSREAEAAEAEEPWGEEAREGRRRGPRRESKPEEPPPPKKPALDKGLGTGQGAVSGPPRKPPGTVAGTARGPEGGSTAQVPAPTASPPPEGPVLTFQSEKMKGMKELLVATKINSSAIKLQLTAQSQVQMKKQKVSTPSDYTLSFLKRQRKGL
Kind of series: Covalent binding affinity to human menin assessed as protein-compound complex formation at protein to compound ratio of 1:1.2 measured after overnight incubation by LC-MS analysis relative to control. The gist of the method: (§2)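 Diluted to 1 mg/mL, then run on reverse-phase C4 LC with a 5–100% MeCN/0.2% formic acid gradient and Q-TOF MS. Intact masses obtained by maximum-entropy deconvolution.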

Series [2] concerns the target T1, Menin (Homo sapiens). As to the kind of experiment: Covalent binding affinity to human menin assessed as protein-compound complex formation at protein to compound ratio of 1:1.2 after 1 hr by LC-MS analysis relative to control. The essentials:
as §2

Another series has as its system MV4-11. As to the kind of experiment: Growth inhibition of human MV4-11 cells after 7 days by WST-8 assay. The note with it: MV4-11, 168 h. In kind it is functional, cell-based. The essentials: as §1
The target of series [3] is T2, Menin (Homo sapiens, UniProt O00255).
T2 sequence (O00255 whole entry): T1 sequence (whole entry)
As to the kind of experiment: Inhibition of menin (unknown origin) by fluorescence polarization assay. The gist of the method: (§3)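 Competitive FP assay: 4 nM menin and 2 nM fluorescein-labeled tracer (final concentrations) in PBS with 100 μg/mL bovine γ-globulin and 0.01% Triton X-100. Compounds added from DMSO at varying concentrations and incubated 1 h at room temperature. IC50 obtained by nonlinear sigmoidal fitting of the FP decrease against total compound concentration.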
(In general: Polarisation of emitted light reports the rotation of a fluorescent probe.)

In series [4] the test system is Mus musculus. Kind of series: Downregulation of MEIS1 expression in tumors of CB-17 SCID mouse xenografted with human MV4-11 cells at 10 mg/kg, iv administered as single dose and measured after 24 hrs by RT-qPCR analysis relative to control. Format: functional. The essentials: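 Female C.B-17 SCID mice bearing subcutaneous MV4;11 flank xenografts were given a single IV dose (vehicle control). Tumors were harvested at 24 h, 3 mice per time point, snap-frozen in liquid N2 and ground. Total RNA was reverse-transcribed, and HOXA9, MEIS1 and GAPDH were measured by TaqMan real-time PCR. Relative expression was calculated by the comparative Ct method.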
(Xenograft models place foreign cells or tissue in a host animal.)

Series [5] is described as follows: Toxicity in SCID mouse assessed as reduction in body weight at 25 mg/kg, iv administered every other day for 1 week relative to control. In kind it is organism-based. More on the design: scale not given: the % may be the effect or the level left. The following applies: in vivo, 168 h.
Series [6] concerns Mus musculus. Kind of series: Downregulation of Hoxa9 expression in tumors of CB-17 SCID mouse xenografted with human MV4-11 cells at 10 mg/kg, iv administered as single dose and measured after 24 hrs by RT-qPCR analysis. Format: functional, organism-based. The essentials: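 MV4;11 subcutaneous xenografts in female C.B-17 SCID mice; single IV dose of 10 mg/kg or vehicle. Tumors collected 24 h post-dose, 3 mice per group, snap-frozen and powdered. Total RNA converted to cDNA; HOXA9, MEIS1 and GAPDH measured by TaqMan real-time PCR; relative expression by comparative Ct.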

A short description of series [7]: Toxicity in SCID mouse assessed as drug tolerability at 10 mg/kg, iv administered every other day for 1 week. In kind it is organism-based. The note with it: in vivo, 168 h.
The target of series [8] is T2, Menin. Kind of series: Inhibition of fluorescent labeled tracer binding to Menin (unknown origin) after 1 hr by fluorescence polarization competitive binding assay. The essentials: as §3

Calls of active or inactive are those of the source. The calls are words filed in the database; no cut-off is given here. Some results are limits rather than exact numbers.

A word on the IC50: it is the concentration that inhibits the measured activity by half. Turning to `COC(=O)N[C@H]1CCC[C@@H]1[C@](CN1CCC1)(c1cccc(F)c1)C1CCN(CC2CN(c3ccc(S(=O)(=O)C4CN(C(=O)/C=C/CN5CCC5)C4)cc3)C2)CC1`, the values for the concentration for half-maximal inhibition (IC50) in the series with MOLM-13 and in the series with HL-60 were 3 nM and 2100 nM, respectively. The Activity on Menin (Homo sapiens) [1] came out at 100%; on Menin (Homo sapiens) [2], 75%.

For `COC(=O)N[C@H]1CCC[C@@H]1[C@](CN(C)C)(c1cccc(F)c1)C1CCN(CC2CN(c3ccc(S(=O)(=O)C4CN(C(=O)/C=C/CN(C)C)C4)cc3)C2)CC1`, the figures for the half-inhibitory concentration (IC50) in the series with MOLM-13, in the series with HL-60 and in the series with MV4-11 were 2 nM, 700 nM and 1.1 nM, respectively.

As to `C=CC(=O)N1CC(S(=O)(=O)c2ccc(N3CC(CN4CCC([C@@](CN5CCC5)(c5cccc(F)c5)[C@H]5CCC[C@@H]5NC(=O)OC)CC4)C3)cc2)C1`, the half-maximal inhibitory concentration (IC50) in the series with MOLM-13 came to 374 nM; with HL-60 it was 2600 nM; in the series with MV4-11, 23 nM. For the same compound, the Activity turned out to be 75% on Menin (Homo sapiens) [1] and 50% on Menin (Homo sapiens) [2].

`COC(=O)N[C@H]1CCC[C@@H]1[C@](C#N)(c1cccc(F)c1)C1CCN(CC2CN(c3ccc(S(=O)(=O)C4CN(C(=O)/C=C/CN(C)C)C4)cc3)C2)CC1`: the half-inhibitory concentration (IC50) was found to be 19 nM in the series with MOLM-13, 1500 nM in the series with HL-60, 4 nM with MV4-11 and 3.3 nM against Menin [3]. The Activity at Menin (Homo sapiens) [1] stood at 100%; at Menin (Homo sapiens) [2] it was 95%.

For `COC(=O)N[C@H]1CCC[C@@H]1[C@](Cn1ccnn1)(c1cccc(F)c1)C1CCN(CC2CN(c3ccc(S(=O)(=O)C4CN(C(=O)/C=C/CN(C)C)C4)cc3)C2)CC1`, the IC50 in the series on MOLM-13 was 14 nM; with HL-60, 4800 nM.

On to `COC(=O)N[C@H]1CCC[C@@H]1[C@](CN1CCC1)(c1cccc(F)c1)C1CCN(CC2CN(c3ccc(S(=O)(=O)C4CN(C(=O)/C=C/CN(C)C)C4)cc3)C2)CC1`, for which the “fold change (FC)” value with Mus musculus [4] is on record as over 2. Besides, the Activity in series [5] is over 10%; on Menin (Homo sapiens) [1], 100%; on Menin (Homo sapiens) [2], 75%; in series [7], “Non-Toxic”. The figures for the IC50 in the series with MOLM-13 and in the series with HL-60 were 8 nM and 3000 nM, respectively. Besides, in the series with Mus musculus [6], the outcome was Active.

`COC(=O)N[C@H]1CCC[C@@H]1[C@](CN1CCC1)(c1cccc(F)c1)C1CCN(CC2CN(c3ccc(S(=O)(=O)C4CN(C(=O)/C=C/CN5CCC(F)CC5)C4)cc3)C2)CC1`: the half-maximal inhibitory concentration (IC50) was 21 nM in the series with MOLM-13, 3600 nM with HL-60 and 3 nM in the series on MV4-11. For the same compound, the Activity at Menin (Homo sapiens) [1] was found to be 100%; at Menin (Homo sapiens) [2], 20%.

For the compound `COC(=O)N[C@H]1CCC[C@@H]1[C@](CN1CCCCC1)(c1cccc(F)c1)C1CCN(CC2CN(c3ccc(S(=O)(=O)C4CN(C(=O)/C=C/CN(C)C)C4)cc3)C2)CC1`, the IC50 in the series with MOLM-13 turned out to be 157 nM; in the series on HL-60, 600 nM; in the series on MV4-11, 40 nM.

As for `COC(=O)N[C@H]1CCC[C@@H]1[C@](CN1CCC1)(c1cccc(F)c1)C1CCN(CC2CN(c3ccc(S(=O)(=O)C4CN(C(=O)/C=C/CN5CCCC5)C4)cc3)C2)CC1`, the “fold change (FC)” value in the series with Mus musculus [4] is over 2. In addition, the Activity in series [5] was over 10%; on Menin (Homo sapiens) [1], 100%; on Menin (Homo sapiens) [2] it was 100%; in series [7], “Non-Toxic”. The results for the IC50 in the series on MOLM-13 and with HL-60 were 9 nM and 2100 nM, respectively. In addition, the outcome in the series on Mus musculus [6] was Active.

Regarding `CCc1nccn1C[C@@](c1cccc(F)c1)(C1CCN(CC2CN(c3ccc(S(=O)(=O)C4CN(C(=O)/C=C/CN(C)C)C4)cc3)C2)CC1)[C@H]1CCC[C@@H]1NC(=O)OC`, the IC50 is 1.7 nM at Menin [8], 11 nM with MOLM-13, over 10000 nM in the series on HL-60 and 2 nM with MV4-11. Further, the Activity at Menin (Homo sapiens) [1] and on Menin (Homo sapiens) [2] was 100% throughout.

Regarding `COC(=O)N[C@H]1CCC[C@@H]1[C@](CN1CCC1)(c1cccc(F)c1)C1CCN(CC2CN(c3ccc(S(=O)(=O)C4CN(C(=O)/C=C/CN5CC(F)(F)C5)C4)cc3)C2)CC1`, the 50% inhibitory concentration (IC50) with MOLM-13 turned out to be 15 nM; with HL-60, 2800 nM; with MV4-11, 4 nM. The Activity on Menin (Homo sapiens) [1] and at Menin (Homo sapiens) [2] was 0% each time.

As to `COC(=O)N[C@H]1CCC[C@@H]1[C@](CN1CCCC1)(c1cccc(F)c1)C1CCN(CC2CN(c3ccc(S(=O)(=O)C4CN(C(=O)/C=C/CN(C)C)C4)cc3)C2)CC1`, the values for the half-inhibitory concentration (IC50) in the series on MOLM-13, with HL-60 and in the series on MV4-11 were 15 nM, 1400 nM and 5 nM, respectively.

On to `COC(=O)N[C@H]1CCC[C@@H]1[C@](CN1CCC1)(c1cccc(F)c1)C1CCN(CC2CN(c3ccc(S(=O)(=O)C4CN(C(=O)/C=C/CN5CC(F)C5)C4)cc3)C2)CC1`, for which the figures for the concentration for half-maximal inhibition (IC50) in the series on MOLM-13, in the series on HL-60 and in the series on MV4-11 were 3 nM, 2000 nM and 1 nM, respectively. Moreover, the Activity at Menin (Homo sapiens) [1] is 75%; on Menin (Homo sapiens) [2], 20%.

Turning to `COC(=O)N[C@H]1CCC[C@@H]1[C@](CN1CCC1)(c1cccc(F)c1)C1CCN(CC2CN(c3ccc(S(=O)(=O)C4CN(C(=O)/C=C/CN5CCC(F)(F)CC5)C4)cc3)C2)CC1`, the results for the half-maximal inhibitory concentration (IC50) in the series with MOLM-13, in the series with HL-60 and with MV4-11 were 20 nM, 3200 nM and 4 nM, respectively. Further, the Activity at Menin (Homo sapiens) [1] and on Menin (Homo sapiens) [2] was 0% in each case.

The values are drawn from ChEMBL document CHEMBL4342524, “Discovery of M-808 as a Highly Potent, Covalent, Small-Molecule Inhibitor of the Menin-MLL Interaction with Strong In Vivo Antitumor Activity” (J Med Chem, 2020).
